# Assay outcomes: PubChem, The Scripps Research Institute Molecular Screening Center
# TRPML3 agonist – human TRPML3 channel agonists, primary screen, cell-based, HEK293 TRPML3-YFP, Fluo-8 calcium fluorescence, 3 µM; Mucolipin-3 (Homo sapiens), Q8TDD5; 100% = the carbachol control signal; activation, % at 3 µM; hit rate 0.29% among 220,000;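 active = activation above its plate's cutoff, the mean activation of the plate's test wells plus 3 SD, cut at about 12% in these data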;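 note: 0% = DMSO only wells and 100% = carbachol wells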
# Target sequence (Q8TDD5 whole entry, looked up): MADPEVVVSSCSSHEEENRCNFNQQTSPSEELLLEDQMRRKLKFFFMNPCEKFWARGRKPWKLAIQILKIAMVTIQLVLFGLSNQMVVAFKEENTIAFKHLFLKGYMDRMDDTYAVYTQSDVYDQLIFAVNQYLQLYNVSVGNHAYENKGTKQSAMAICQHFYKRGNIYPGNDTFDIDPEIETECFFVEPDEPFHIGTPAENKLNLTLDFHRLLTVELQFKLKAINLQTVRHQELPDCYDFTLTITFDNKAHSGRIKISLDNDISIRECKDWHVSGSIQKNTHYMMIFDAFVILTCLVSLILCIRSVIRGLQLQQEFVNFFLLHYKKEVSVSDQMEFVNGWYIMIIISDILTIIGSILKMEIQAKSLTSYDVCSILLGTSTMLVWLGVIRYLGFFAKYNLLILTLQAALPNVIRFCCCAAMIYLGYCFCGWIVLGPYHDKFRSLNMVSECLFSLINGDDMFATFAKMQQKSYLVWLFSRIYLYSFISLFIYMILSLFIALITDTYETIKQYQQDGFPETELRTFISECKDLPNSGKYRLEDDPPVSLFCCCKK
#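 Material: TRPML3-YFP stable HEK293 cells | Dosing: One concentration, 3 µM nominal, 0.3% DMSO | Timing: 125 s total fluorescence read per well | Technique: Fluo-8 calcium dye fluorescence, ex 470-495, em 515-575 nm | Measure: Percent activation from peak-to-basal fluorescence ratio, scaled between DMSO and carbachol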
# CHO-K1 Ca antag – M1 antagonist counterscreen hit in parental CHO-K1 cells; inhibition, % at 3 µM; hit rate 0.6% among 360,000; ATP-induced calcium, Fluo-8 fluorescence; AID 602250;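 active = inhibition above a per-plate cutoff, the plate's mean sample inhibition plus 3 SD, cut at about 24% in these data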;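 note: 0% = DMSO plus EC80 ATP and 100% = DMSO alone without ATP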
# zfTRPN1 agonist – zebrafish TRPN1 channel agonists, primary screen, cell-based, HEK293, calcium fluorescence; transient receptor potential cation channel N1 (TRPN1/NompC), Danio rerio; HEK293 zebrafish TRPN1-YFP, Fluo-8 calcium fluorescence; 100% = response to 87 µM carbachol; activation, % at 3 µM; hit rate 0.18% among 220,000;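 active = activation above its plate's cutoff, the mean activation of test wells on that plate plus 3 SD, cut at about 19% in these data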;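 note: 0% = DMSO alone and 100% = 87 µM carbachol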
#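 Assay system: Zebrafish TRPN1-YFP in HEK293 cells | Incubation: Dye loading 1 h at 37 °C, then 30 min room temperature | Measured by: Kinetic Fluo-8 fluorescence, ex 470-495, em 515-575 nm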
# M1 PAM parental – nonselective calcium activators in parental CHO-K1 cells, primary screen, counter-screen for M1 PAM project, cell-based, Fluo-8 calcium fluorescence, full deck, 1536-well. ATP EC20; 0% at ATP EC20, 100% at ATP max. activation, % at 3 µM. hit rate 0.02% among 360,000. AID 602247, 2012;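 active = activation above the run cutoff, the mean activation of all test compounds plus 3 SD, cut at about 40% in these data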;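 note: peak over basal fluorescence ratio in a 140 s read after ATP addition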
# M1 ag parental – counter-screen for M1 agonists: effect in parental CHO-K1 cells | Fluo-8 calcium fluorescence; scaled to maximal ATP response, vehicle zero | activation, % at 3 µM | hit rate 0.48% among 360,000; in the data active = activation above about 15%;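 note: untransfected CHO-K1 host cells lacking M1 receptor as counterscreen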
# * = called active by the depositor; x = not tested or not shown. The list is not random: actives were taken first. Their share in the collection is about 1.2%.
SMILES,TRPML3 agonist,CHO-K1 Ca antag,zfTRPN1 agonist,M1 PAM parental,M1 ag parental
CCOC(=O)c1ccccc1NC(=O)C1CCCO1 (centres undefined),x,-13,x,18,1
CC(C)(C)C(=O)c1sc2nc(-c3cccs3)cc(C(F)(F)F)c2c1N,1,-4,1,23,2
CCn1c(SCC(=O)c2ccccc2)nnc1-c1cccs1,0,26*,1,-9,0
O=C(NCC1CC1)C1Cc2c(-c3ccc4c(c3)OCO4)ccnc2O1 (centres undefined),x,0,x,29,1
CCN(CC)c1ccc(/C=C/C(=O)C2C(=O)C=C(C)OC2=O)cc1 (centres undefined),16*,44*,35*,-20,50*
CCN(CC)S(=O)(=O)c1ccc(C)c(NC(=O)CNc2cccc(S(=O)(=O)N3CCCC3)c2)c1,x,-5,x,8,0
O=C(Cc1coc2ccc3ccccc3c12)Nc1nccs1,0,26*,-1,-7,0
O=C(NC(=O)c1ccccc1Cl)C(=O)Nc1ccc(Cl)cc1,x,6,x,-11,0
N#C/C(N=Nc1ccccc1O)=N\Nc1ccccc1O,x,10,x,4,16*
NS(=O)(=O)c1ccc(Oc2ccc(S(N)(=O)=O)cc2)cc1,1,6,2,8,0
C[C@@H]1CN([C@H](C)CO)C(=O)CCCn2cc(nn2)CO[C@H]1CN(C)S(=O)(=O)c1ccccc1F,x,6,x,15,1
CC1(c2ccc3c(c2)OCCO3)NC(=O)N(CC(=O)Nc2c(F)cccc2F)C1=O (centres undefined),x,-10,x,-14,1
FC(F)(F)c1cccc(-c2nc3nc(Cl)c(Cl)nc3[nH]2)c1,14*,6,32*,-17,18*
COC(=O)[C@@H](Cc1ccccc1)NC(=O)/C=C/[C@H]1O[C@@H](n2cnc3c(NC(=O)c4ccccc4)ncnc32)[C@H](O)[C@@H]1O,x,-13,x,3,0
CN(C)c1ccc(CC(=O)N2CCCC(c3cc(C(=O)Nc4ccc(C(C)(C)C)cc4)no3)C2)cc1 (centres undefined),x,9,x,8,5
N#C/C(=C/c1ccc(O)cc1)C(=O)NCc1ccc(Cl)cc1,x,5,x,-15,2
Cc1ccc(NS(=O)(=O)c2ccc(C(=O)N3CCCC(C(F)(F)F)C3)cc2)cc1 (centres undefined),x,9,x,-10,39*
O=C(O)c1ccccc1NS(=O)(=O)c1cccc2nsnc12,x,-4,x,11,0
Cc1ccc(C)c(N/C(N)=N/c2nc(C)cc(C)n2)c1,21*,35*,36*,-13,27*
COc1ccc(CN2CCC[C@]3(N[C@H](c4ccccc4)[C@@H]4C(=O)N(Cc5ccccc5)C(=O)[C@@H]43)C2=O)cc1,x,12,x,-2,3
O=c1[nH]nc(Cc2ccc(-c3cccc(Cl)c3)o2)c2ccccc12,0,24*,0,-9,0
Cc1cc(C)n2nc(SCC(=O)NC3CCCC(C)C3C)nc2n1 (centres undefined),x,2,x,-9,0
CCCCc1cc(O)c(CCCC)c(O)c1,36*,48*,52*,-9,47*
O=C(OC1CC2CC1[C@H]1CCCCN1C2=O)N1CCCCC1 (some centres undefined),x,-27,x,17,1
COc1cc(-c2nnc(COC(=O)c3ccc([N+](=O)[O-])o3)o2)cc(OC)c1OC,x,-15,x,8,1
SMILES,TRPML3 agonist,CHO-K1 Ca antag,zfTRPN1 agonist,M1 PAM parental,M1 ag parental
CC(C)(C)OC(=O)NCCCCCNC(=O)c1nc[nH]c1C(=O)NCc1ccc(CNC(=O)OC(C)(C)C)cc1,x,15,x,-11,15*
O=C(Nc1ccccc1)Nc1ccc(Cl)c([N+](=O)[O-])c1,9,19,15,2,17*
CC(=O)Nc1cccc(-n2nnc(SCC(N)=O)n2)c1,1,5,-1,-12,0
O=C(/C=C/c1ccc(F)cc1)NC(=S)NNC(=O)[C@H]1C[C@@H]1c1ccccc1,x,-2,x,1,40*
Cc1cc(/C=C2/SC(=S)N(c3cccc(C(F)(F)F)c3)C2=O)c(C)n1-c1cccnc1,2,36*,5,5,9
CC(C)[C@H](NC(=O)c1ccco1)C(=O)Nc1ccc(N2CCCCCC2)cc1,x,-2,x,1,1
O=C(Nc1c(C(=O)N2CCC(N3CCCCC3)CC2)oc2ccccc12)c1ccc(F)cc1,x,-12,x,20,1
COc1ccc(N2CCN(Cc3nc4c(c(=O)n(C)c(=O)n4C)n3CCc3ccccc3)CC2)cc1,1,27*,1,-5,0
Cc1cc(S(=O)(=O)N2CCN(c3ccccc3C)CC2)ccc1F,2,-16,-1,22,3
Cc1cc(NC2CCCCC2)nc(NCc2ccccc2)n1,2,22,3,8,15*
CC(C)(C)c1ccc(OCCNC(=O)Cc2ccc(F)cc2)cc1,0,27*,-1,-12,4
COC(=O)C(Cc1ccc(OC(=O)c2ccc(Cl)cc2)cc1)N1Cc2ccccc2C1=O (centres undefined),1,34*,5,2,9
CCc1nc2c(c(=O)c3ccccc3n2C)c(=O)n1C1CCCCCC1,18*,1,19*,2,13
CCOC(=O)C1(C)CCCN1C(=O)c1ccc(OC)c(OC)c1 (centres undefined),x,-7,x,14,1
COc1ccc(C(=O)N/C(=C\c2ccc(Cl)cc2)C(=O)NCc2ccncc2)cc1,x,-15,x,16,1
COc1cccc(-c2c(NC(=O)c3ccco3)n(-c3ccc(C)cc3)nc(C)c2=O)c1,0,32*,0,-6,0
Cc1nccc(-c2cccc(NC(=O)c3ccccc3Cl)c2)n1,1,3,0,1,1
CCOc1ccc(NS(=O)(=O)c2ccc(C(=O)N3CCCCC3)cc2)cc1,x,6,x,-19,19*
COc1ccc(-c2c(-c3cc(OC)cc(OC)c3)n(C)c3ccc(Br)cc23)cc1,x,-3,x,-7,0
NC(=O)c1ccc(NC(=O)COc2coc(CN3CCc4ccccc4C3)cc2=O)cc1,x,7,x,2,16*
CCc1ccc(NC(=O)c2nc(S(=O)(=O)Cc3ccccc3)ncc2Cl)cc1,x,30*,x,-16,1
CCCC1(C(=O)OCC)NC(c2ccc(OC)cc2OC)C2C(=O)N(c3ccc4c(c3)OCCO4)C(=O)C21 (centres undefined),0,46*,2,-4,1
O=C1N[C@@H](c2ccccc2)COC(=O)[C@@H](Cc2ccc(F)cc2)C/C=C\C[C@@H]1CC(=O)N(CCO)Cc1ccccc1,x,8,x,-10,17*
CC(C)c1nc2c(c(=O)c3ccccc3n2C)c(=O)n1CCc1ccccc1,9,-6,21*,14,21*
CC1CCCCC12NC(=O)N(CC(=O)c1ccc3c(c1)OCO3)C2=O (centres undefined),x,32*,x,-20,0
COc1cccc(CN(C)C(=O)c2cc(COc3c(F)cccc3F)on2)c1,-1,-5,-1,-4,1
